# Screening results: PubChem, several laboratories
# MT1-MMP act inh – MT1-MMP (human) activation inhibition. P50281. HT1080 RFP-PRO-GFP cells, GFP/RFP ratio fluorescence, overnight; percent of plate control window, DMSO zero. GFP/RFP ratio change, % at 20 µM. 360,000 compounds, 0.061% hits;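 active = GFP/RFP ratio change of at least 30% with cell ATP level not reduced by more than half and red fluorescence within 50% of control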
#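 Assay system: RFP-PRO-GFP reporter HT1080 cells; read-out basis: GFP/RFP fluorescence ratio; benchmarks: DMSO wells and RFP-L50D-GFP cells; doses: 20 µM single dose, 1% DMSO; schedule: overnight cell settling, then overnight compound exposure, 37 °C, 5% CO2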
# NR3A LBD binder – modulators (binders) of human NR3A ligand-binding domain. NR3A LBD differential scanning fluorimetry, Tm shift; 0% = protein alone, 100% = glycine-bound protein. Tm shift relative to glycine control, % at 25 µM. 340,000 compounds, 2.5% hits;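 active = melting temperature shift of at least 10% of the positive control shift, at one fixed dose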
# SKN-1 block – C. elegans SKN-1 inhibition. C. elegans VP596 Pgst-4::GFP/RFP ratio, acrylamide-induced, 24 h. 360,000 compounds, 0.49% hits. inhibition, % at 21.8 µM. AID 624304;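 active = interference check ratio from 0.5 to 1.5 plus GFP to RFP signal ratio inhibition reaching or exceeding a fixed threshold, cut at about 30% in these data, passing the limit was not always enough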
# ADAM17 inh – ADAM17 inhibition, QFRET primary screen. P78536. inhibition, % at 6.95 µM. 370,000 compounds, 0.83% hits. recombinant ADAM17, EDANS/DABCYL FRET peptide cleavage;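 active = inhibition above the mean of compounds lying between control limits plus 3 SD, set per campaign, cut at about 8.5% in these data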;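 note: 0% = DMSO-only wells as the low control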
# MPTP block – blocks calcium-induced mitochondrial swelling | AID 602449 | isolated mouse mitochondria, Ca2+ swelling absorbance, 30 min | inhibition, % at 10 µM | 360,000 compounds, 1.4% hits;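 active = inhibition of 50% or more, scaled per plate between neutral and stimulator controls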;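 note: 0% = DMSO wells given calcium and 100% = 1 mM EGTA wells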
# ADAM10 inh – inhibitors of human ADAM10; O14672; inhibition, % at 7 µM; 370,000 compounds, 0.62% hits; AID 720582; recombinant ADAM10, EDANS/DABCYL FRET peptide cleavage, 3 h;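 active = inhibition above a per-campaign cutoff equal to the mean of compounds falling between control-based bounds plus 3 SD, cut at about 20% in these data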;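 note: 0% = DMSO wells while the 100% control is not disclosed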
# Target sequence (O14672 214-748 limits assumed): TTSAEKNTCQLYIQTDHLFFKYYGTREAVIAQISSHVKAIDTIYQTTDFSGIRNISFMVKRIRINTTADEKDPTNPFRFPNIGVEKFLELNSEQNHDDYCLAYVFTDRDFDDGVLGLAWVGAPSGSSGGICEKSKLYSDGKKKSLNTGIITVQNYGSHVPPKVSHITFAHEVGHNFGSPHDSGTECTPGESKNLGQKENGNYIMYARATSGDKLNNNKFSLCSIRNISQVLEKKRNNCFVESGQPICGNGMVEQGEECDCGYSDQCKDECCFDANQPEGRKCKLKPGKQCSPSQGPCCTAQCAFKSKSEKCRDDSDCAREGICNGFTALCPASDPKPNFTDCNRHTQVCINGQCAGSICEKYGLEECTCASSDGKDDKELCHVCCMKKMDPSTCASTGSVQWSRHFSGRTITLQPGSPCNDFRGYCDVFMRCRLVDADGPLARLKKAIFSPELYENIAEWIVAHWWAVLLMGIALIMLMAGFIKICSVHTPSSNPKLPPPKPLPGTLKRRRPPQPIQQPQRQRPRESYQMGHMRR
# An asterisk follows results filed as active; / = no result given; ! = not confirmed by another sample. In the library only some 4.7% were active in any assay of this set; here they are far more common.
SMILES,MT1-MMP act inh,NR3A LBD binder,SKN-1 block,ADAM17 inh,MPTP block,ADAM10 inh
CSc1nc(-c2ccco2)nn1C(=O)c1ccc(C)cc1,0.4,-0.3,36.1*,-1.4,-0.1,-6.2
CC1=NN(C(N)=S)C(=O)C1N=Nc1c(C)cc(C)cc1C (centres undefined),19.4,-3.1,26.9,0.5,0.2,4.3
COc1ccc(OC)c(CN2CCCC(CCC(=O)N(C)CCc3ccccn3)C2)c1 (centres undefined),-3.6,2.7,-0.6,-3.3,-1.9,-12.0
C[C@H](CO)N1C[C@H](C)[C@@H](CN(C)S(=O)(=O)c2cn(C)cn2)Oc2c(NS(=O)(=O)c3ccc(F)cc3)cccc2C1=O,-3.5,-3.3,-10.1,0.7,1.1,-0.5
COc1ccc(N=C2SC(CC(=O)Nc3ccccc3OC)C(=O)N2Cc2ccco2)cc1 (centres undefined),2.6,-17.3,12.0,6.8,-1.0,15.0
O=C(c1ccc(-c2cccc(C(F)(F)F)c2)o1)N1CCOCC1,1.4,0.5,45.1*,-1.4,-1.1,0.2
O=C(CC(=O)c1ccccc1O)c1cccc(F)c1,-10.6,22.9*,-2.6,/,6.8,/
CC(=O)Nc1ccc2c(c1)N(C(=O)CN(C)C)c1ccccc1CC2,3.0,-2.9,-5.8,-44.4,-0.1,-84.0
CC(=O)c1ccc(-n2c(SCC(=O)c3c[nH]c4ccccc34)nc3ccccc3c2=O)cc1,-11.1,16.0*,13.5,-1.7,5.2,7.6
COc1ccc(N2C(=O)C3CCCCC3C2=O)cc1NC(=O)c1ccccc1 (centres undefined),-5.5,38.5*,-12.0,-5.3,-0.4,-0.1
Cc1cn([C@H]2C[C@H](O)[C@@H](CCC(=O)NCc3ccc4c(c3)OCO4)O2)c(=O)[nH]c1=O,6.6,/,-4.4,3.2,-1.9,5.6
CC(=O)Nc1c(I)c(NC(C)=O)c(I)c(C(=O)O)c1I,1.5,12.9*!,-10.9,-9.2,-0.6,-4.7
CCCOc1ccc(F)cc1-c1cc(C(=O)NCc2cc(C(F)(F)F)cc(C(F)(F)F)c2)[nH]n1,-0.2,/,3.3,/,19.6,/
CN1/C(=C\C=C(C#N)C#N)C(C)(C)c2ccccc21,-88.2,3.2,54.8,-6.0,3.6,1.1
CCC(C)n1c(SCc2ccccc2)nc2ccsc2c1=O (centres undefined),-2.8,11.5*,10.4,1.5,3.1,4.8
O=C(Cc1coc2ccc3ccccc3c12)N1CCc2ccccc21,2.9,2.2,4.8,-6.7,7.4,-20.0
COc1ccc(-c2noc(N3CCCC(C(=O)Nc4ccccc4F)C3)n2)cc1 (centres undefined),-1.6,12.8*,-5.5,1.8,1.4,-3.1
CCCc1nc(SCC(=O)Nc2ccccc2)c2c(=O)n(C)c(=O)n(C)c2n1,-5.7,0.1,18.8,-0.9,-1.5,-13.2
Fc1ccc(-c2cnc(-c3cccs3)o2)cc1,-5.4,2.5,92.1*,-81.7,-0.4,-258.6
CCOC(=O)c1sc(NC(=O)CSc2nc3cccnc3n2C)nc1C,3.4,0.9,10.9,-3.1,5.7,-2.6
COc1ccc(C2CC(=O)C(C3NCCc4ccccc43)=C(O)C2n2cncn2)cc1 (centres undefined),-3.5,-0.3,-2.9,-7.8,0.5,-3.3
CN(CC(=O)Nc1ccc(F)cc1)C(=O)COc1ccc(C(=O)c2ccccc2)cc1,0.5,-15.8,1.1,1.6,-8.5,3.5
COc1ccc(OC)c(NC(=O)Cn2cc(C#N)c3cc(Br)ccc32)c1,0.9,15.1*,-8.2,0.2,0.5,0.2
CN(Cc1ccccc1)C(=O)c1cccc(NC(=O)Cc2ccc(NC(=O)C3CCN(C(=O)CCc4ccccc4)CC3)cc2)c1,4.9,17.1*,7.2,4.8,2.2,12.3
CCc1ccc(NC(=O)CSc2nnc(Cc3cccn3C)n2-c2ccc(OC)cc2)cc1,-2.8,-0.2,5.7,1.9,-1.8,-1.0
Nc1nonc1-n1nnc(C(=O)N/N=C/c2ccco2)c1CSc1ccccc1,-1.0,26.5*,1.9,7.2,-1.1,-4.1
COc1ccc(CCN(Cc2cccs2)S(=O)(=O)c2ccc(C)s2)cc1OC,/,/,/,3.5,/,2.3
Cc1ccc(NC(=O)/C(C#N)=C/c2ccsc2)c(C)c1,-0.7,11.5*,0.0,7.4,-0.3,2.2
COc1cccc(C=Nc2ccc(N3CCOCC3)cc2)c1O,4.3,-0.3,7.4,-2.5,1.3,3.0
CCOC(=O)N/N=C(C)/C=C/c1ccco1,0.9,0.3,5.6,-4.1,0.2,-13.2
